ChEMBL document CHEMBL3745614, “Potent and selective N-(4-sulfamoylphenyl)thiourea-based GPR55 agonists” (Eur J Med Chem, 2016)
Calls of active or inactive are those of the source. The rule behind the calls is not given here.

What was measured:
[1] = biological target: T1, G-protein coupled receptor 55 (Homo sapiens, UniProt Q9Y2T6); experiment: Agonist activity at human GPR55 expressed in CHOK1 cells at 10 uM by pathHunter beta-arrestin assay relative to LPI; format: cell-based; settings: CHO-K1
Method in brief: (§1)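 PathHunter eXpress GPR55 CHO-K1 β-arrestin kit run per the kit protocol, compounds screened at 10 μM. Luminescence read and expressed as percentage of the signal from bovine liver LPI at 1 μM. Mean with range of two experiments, each done in duplicate.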

[2] = biological target: T1, G-protein coupled receptor 55; experiment: Agonist activity at human GPR55 expressed in HEK293 cells assessed as calcium signalling at 10 uM by fura 2-based digital epifluorescence microscopy; format: functional, cell-based
[3] = biological target: T1, G-protein coupled receptor 55; experiment: Agonist activity at human GPR55 expressed in CHOK1 cells at 10 uM by pathHunter beta-arrestin assay relative to control; format: cell-based; settings: CHO-K1; method in brief: as §1
[4] = biological target: Cannabinoid receptor 2 (Homo sapiens) (UniProt P34972); experiment: Agonist activity at CBR2 (unknown origin) assessed as [35S]GTPgammaS binding at 10 uM by […] assay relative to control; format: functional
[5] = biological target: T2, Monoacylglycerol lipase ABHD6 (Homo sapiens) (UniProt Q9BV23); experiment: Inhibition of human ABHD6 expressed in […] cells using 2-AG as substrate assessed as glycerol liberation at 1 uM preincubated for 30 mins followed by 2-AG addition measured for 90 mins by fluorescent glycerol assay relative to control; format: cell-based; parameters: scale not given: the % may be the effect or the level left
T2 sequence (whole entry): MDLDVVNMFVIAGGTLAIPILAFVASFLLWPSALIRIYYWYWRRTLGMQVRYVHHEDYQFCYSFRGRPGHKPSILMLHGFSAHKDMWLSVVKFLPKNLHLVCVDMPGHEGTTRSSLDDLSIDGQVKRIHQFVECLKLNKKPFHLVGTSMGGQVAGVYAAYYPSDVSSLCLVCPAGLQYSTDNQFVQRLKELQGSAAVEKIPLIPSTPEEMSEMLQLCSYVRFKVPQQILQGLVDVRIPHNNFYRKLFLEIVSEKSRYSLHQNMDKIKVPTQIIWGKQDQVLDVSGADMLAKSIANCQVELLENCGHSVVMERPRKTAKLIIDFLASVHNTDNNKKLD
Method in brief: (§2)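 Lysates of HEK293 cells transiently overexpressing hABHD6 or hABHD12, 0.3 μg protein/well. Pretreated 30 min with DMSO or compound, then 2-AG added (12.5 μM final). Glycerol release coupled enzymatically to H2O2-dependent resorufin formation; fluorescence (ex 530/em 590 nm) followed kinetically for 90 min.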

[6] = biological target: T3, Lysophosphatidylserine lipase ABHD12 (Homo sapiens) (UniProt Q8N2K0); experiment: Inhibition of human ABHD12 expressed in […] cells using 2-AG as substrate assessed as glycerol liberation at 1 uM preincubated for 30 mins followed by 2-AG addition measured for 90 mins by fluorescent glycerol assay relative to control; format: cell-based; parameters: scale not given: the % may be the effect or the level left; method in brief: as §2
T3 sequence (whole entry): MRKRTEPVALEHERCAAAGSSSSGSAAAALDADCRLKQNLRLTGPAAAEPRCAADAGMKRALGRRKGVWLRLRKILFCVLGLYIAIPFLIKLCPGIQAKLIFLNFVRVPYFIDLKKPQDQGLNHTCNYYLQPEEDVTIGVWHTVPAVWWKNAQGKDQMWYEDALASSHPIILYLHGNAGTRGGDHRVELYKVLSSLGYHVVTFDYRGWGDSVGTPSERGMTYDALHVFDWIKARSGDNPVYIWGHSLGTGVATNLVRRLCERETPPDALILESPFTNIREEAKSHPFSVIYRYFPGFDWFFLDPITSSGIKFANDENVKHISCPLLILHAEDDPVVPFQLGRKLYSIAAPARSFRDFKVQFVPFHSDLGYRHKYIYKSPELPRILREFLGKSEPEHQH

[7] = biological target: T4, Fatty-acid amide hydrolase 1 (Homo sapiens) (UniProt O00519); experiment: Inhibition of human FAAH expressed in African green monkey COS-7 cell membranes using [3H]-AEA as substrate assessed as residual activity at 10 uM preincubated for 10 mins followed by substrate addition measured after 10 mins by liquid scintillation counting analysis relative to control
T4 sequence (whole entry): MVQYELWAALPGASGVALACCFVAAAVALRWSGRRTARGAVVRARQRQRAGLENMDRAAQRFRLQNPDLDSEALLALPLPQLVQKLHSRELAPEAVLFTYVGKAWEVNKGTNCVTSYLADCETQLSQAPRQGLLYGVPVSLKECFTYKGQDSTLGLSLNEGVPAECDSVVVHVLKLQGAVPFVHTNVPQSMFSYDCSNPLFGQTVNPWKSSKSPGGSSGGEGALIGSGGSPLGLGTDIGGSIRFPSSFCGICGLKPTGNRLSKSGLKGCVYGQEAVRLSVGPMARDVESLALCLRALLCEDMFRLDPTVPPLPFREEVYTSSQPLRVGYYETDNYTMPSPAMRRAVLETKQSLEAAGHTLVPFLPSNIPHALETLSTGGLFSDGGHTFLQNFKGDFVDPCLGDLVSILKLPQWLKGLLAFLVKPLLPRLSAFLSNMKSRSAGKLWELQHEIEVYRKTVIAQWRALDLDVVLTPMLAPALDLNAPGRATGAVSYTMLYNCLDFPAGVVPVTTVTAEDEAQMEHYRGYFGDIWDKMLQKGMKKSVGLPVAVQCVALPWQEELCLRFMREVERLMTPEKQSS
Method in brief: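 Membranes of COS-7 cells overexpressing hFAAH, 1 μg protein per incubation. Substrate 20 μM AEA including 10 nM [3H]AEA (60 Ci/mmol). Compounds tested at 10 μM.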

[8] = biological target: Cannabinoid receptor 2 (Homo sapiens) (UniProt P34972); experiment: Antagonist activity at human CBR2 assessed as [35S]GTPgammaS binding at 10 uM by […] assay relative to control; format: functional; parameters: scale not given: the % may be the effect or the level left
[9] = biological target: Cannabinoid receptor 1 (Homo sapiens) (UniProt P21554); experiment: Agonist activity at CBR1 (unknown origin) assessed as [35S]GTPgammaS binding at 10 uM by […] assay relative to control; format: functional
[10] = biological target: Cannabinoid receptor 1 (Homo sapiens) (UniProt P21554); experiment: Antagonist activity at human CBR1 assessed as [35S]GTPgammaS binding at 10 uM by radiometric assay relative to control; parameters: scale not given: the % may be the effect or the level left
[11] = biological target: T5, Monoglyceride lipase (Homo sapiens) (UniProt Q99685); experiment: Inhibition of human MGL expressed in […] cells using 2AG as substrate assessed as residual activity at 10 uM preincubated for 10 mins followed by substrate addition measured after 10 mins by HPLC analysis; format: cell-based
T5 sequence (whole entry): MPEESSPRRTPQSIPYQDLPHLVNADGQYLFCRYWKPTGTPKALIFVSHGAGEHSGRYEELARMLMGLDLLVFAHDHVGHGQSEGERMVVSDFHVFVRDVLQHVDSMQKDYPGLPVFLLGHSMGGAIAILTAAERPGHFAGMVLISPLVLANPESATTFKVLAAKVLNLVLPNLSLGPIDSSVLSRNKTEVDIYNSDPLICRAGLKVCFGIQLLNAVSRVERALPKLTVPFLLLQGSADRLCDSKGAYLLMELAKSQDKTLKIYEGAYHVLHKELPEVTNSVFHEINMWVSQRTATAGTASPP
Method in brief: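 Lysates of HEK cells overexpressing hMGL, 2.5 μg protein per incubation, substrate at 50 μM. Compounds tested at 10 μM.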

[12] = biological target: T1, G-protein coupled receptor 55; experiment: Agonist activity at human GPR55 expressed in Saccharomyces cerevisiae by beta-galactosidase reporter assay
[13] = biological target: T6, Sodium- and chloride-dependent glycine transporter 1 (Homo sapiens, UniProt P48067); experiment: Inhibition of GlyT1 (unknown origin) expressed in HEK293 cells by scintillation proximity assay; format: cell-based
T6 sequence (P48067 whole entry): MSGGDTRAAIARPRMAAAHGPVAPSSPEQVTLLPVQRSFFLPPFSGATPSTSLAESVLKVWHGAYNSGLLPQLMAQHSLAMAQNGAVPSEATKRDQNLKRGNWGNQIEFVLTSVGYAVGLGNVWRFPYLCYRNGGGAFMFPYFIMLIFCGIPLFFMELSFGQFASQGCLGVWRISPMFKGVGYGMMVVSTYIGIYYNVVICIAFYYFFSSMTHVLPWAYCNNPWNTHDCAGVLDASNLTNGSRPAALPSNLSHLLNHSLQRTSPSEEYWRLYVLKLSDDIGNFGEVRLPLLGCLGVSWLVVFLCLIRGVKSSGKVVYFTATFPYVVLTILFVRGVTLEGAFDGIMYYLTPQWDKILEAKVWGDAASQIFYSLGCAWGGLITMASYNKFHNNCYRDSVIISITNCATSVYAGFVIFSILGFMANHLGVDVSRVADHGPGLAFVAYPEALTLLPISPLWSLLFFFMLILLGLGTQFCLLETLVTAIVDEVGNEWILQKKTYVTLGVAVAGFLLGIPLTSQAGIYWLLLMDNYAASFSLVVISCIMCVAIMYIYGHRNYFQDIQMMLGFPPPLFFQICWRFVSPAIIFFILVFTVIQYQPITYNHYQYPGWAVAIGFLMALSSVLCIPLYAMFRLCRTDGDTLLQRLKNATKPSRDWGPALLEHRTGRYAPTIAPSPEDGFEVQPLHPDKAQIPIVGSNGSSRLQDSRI

Chain of Cannabinoid receptor 2 (Homo sapiens) (P34972 whole entry): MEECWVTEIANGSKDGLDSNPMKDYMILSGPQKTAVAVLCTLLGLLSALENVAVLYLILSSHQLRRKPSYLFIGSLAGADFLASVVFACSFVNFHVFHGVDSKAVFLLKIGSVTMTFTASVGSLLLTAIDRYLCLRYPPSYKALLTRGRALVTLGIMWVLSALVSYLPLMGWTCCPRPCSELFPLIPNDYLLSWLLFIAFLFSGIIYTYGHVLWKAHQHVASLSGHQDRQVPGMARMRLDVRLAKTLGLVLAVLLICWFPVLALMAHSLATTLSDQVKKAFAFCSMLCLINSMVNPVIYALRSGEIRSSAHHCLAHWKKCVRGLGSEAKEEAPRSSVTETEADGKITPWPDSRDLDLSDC
Chain of Cannabinoid receptor 1 (Homo sapiens) (P21554 whole entry): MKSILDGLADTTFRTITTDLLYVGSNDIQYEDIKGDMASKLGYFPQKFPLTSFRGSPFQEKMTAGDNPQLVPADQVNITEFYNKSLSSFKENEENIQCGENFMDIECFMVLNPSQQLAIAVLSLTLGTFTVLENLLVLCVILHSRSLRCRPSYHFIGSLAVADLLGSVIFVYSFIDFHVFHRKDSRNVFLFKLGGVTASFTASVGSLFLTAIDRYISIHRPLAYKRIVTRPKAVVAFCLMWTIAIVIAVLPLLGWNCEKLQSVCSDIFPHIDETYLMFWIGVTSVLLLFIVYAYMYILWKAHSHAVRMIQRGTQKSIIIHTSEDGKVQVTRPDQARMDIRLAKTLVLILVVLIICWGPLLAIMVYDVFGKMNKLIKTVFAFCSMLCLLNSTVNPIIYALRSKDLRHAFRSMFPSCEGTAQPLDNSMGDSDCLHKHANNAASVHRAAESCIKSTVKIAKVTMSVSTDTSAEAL
T1 sequence (Q9Y2T6 whole entry): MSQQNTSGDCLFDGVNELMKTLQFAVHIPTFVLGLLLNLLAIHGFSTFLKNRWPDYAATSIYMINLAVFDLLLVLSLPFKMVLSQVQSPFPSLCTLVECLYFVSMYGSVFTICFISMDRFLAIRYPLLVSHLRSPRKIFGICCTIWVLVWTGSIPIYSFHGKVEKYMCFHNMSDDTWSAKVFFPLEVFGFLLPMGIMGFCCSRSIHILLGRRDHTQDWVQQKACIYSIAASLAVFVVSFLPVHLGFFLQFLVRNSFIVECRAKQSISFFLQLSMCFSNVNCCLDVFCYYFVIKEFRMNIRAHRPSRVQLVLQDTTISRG

Activity [1] | Activity [2] | Activity [3] | Activity [4] | Activity [5] | Activity [6] | Activity [7] | Activity [8] | Activity [9] | Activity [10] | Activity [11] | EC50 [12] | IC50 [13] | Compound
107% | inactive | 157% | 95% | 103% | 100% | 93% | 95% | 100% | 98% | 98% |  |  | O=C(NC(=S)Nc1ccc(S(=O)(=O)NCc2ccc(I)cc2)cc1)c1ccc(-c2ccccc2)cc1
90% | inactive | 132% | 96% | 99% | 101% | 85% | 106% | 103% | 94% | 102% |  |  | O=C(NC(=S)Nc1ccc(S(=O)(=O)NCCc2c[nH]c3ccccc23)cc1)c1ccc(-c2ccccc2)cc1
 |  |  |  |  |  |  |  |  |  |  | 316 nM | 20 nM | COC(C)c1ccc(N2CCN(C(=O)c3cc(S(C)(=O)=O)ccc3-c3ccc(F)cc3)CC2)c(F)c1 (stereo unspecified)
 |  |  |  |  |  |  |  |  |  |  | 158 nM | 10000 nM | CS(=O)(=O)c1ccc(-c2ccc(F)cc2)c(C(=O)N2CCN(c3ccc(N)cc3F)CC2)c1
